Holding throughout (assay type): ADME, organism-based
The nature of data set [1]: Volume of distribution at steady state in BCRP knockout Sprague-Dawley rat at 5 mg/kg, iv by LC-MS/MS analysis. The conditions noted are these: in vivo, read-out: Vdss. Further details: dose 5 mg/kg, route intravenous. The procedure, abridged:
(§1)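 Male Sprague-Dawley knockout rats or wild-type rats matched for age and weight, with femoral artery and vein cannulas. Crossover design: sulfasalazine 5 mg/kg iv bolus (water, pH 9–10) on day 0, then 20 mg/kg oral gavage (0.5% carboxymethyl cellulose in PBS, pH 7.4) on day 3. Arterial plasma collected 0–24 h. Sulfasalazine and sulfapyridine measured by LC-MS/MS; noncompartmental parameters; mean ± S.D., n = 4 to 8.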

Data set [2] in a line: Half life in BCRP knockout Sprague-Dawley rat at 20 mg/kg, po by LC-MS/MS analysis. More on the design: dose 20 mg/kg, route oral. The conditions noted are these: in vivo. The procedure, abridged:
as §1

Data set [3] is described as follows: Clearance in MRP2-deficient Wistar rat at 5 mg/kg, iv by LC-MS/MS analysis. Further details: dose 5 mg/kg, route intravenous. The conditions noted are these: in vivo. A digest of the protocol:
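Male Wistar wild-type or Mrp2-deficient TR⁻ rats with femoral artery and vein cannulas. Sulfasalazine was given as a 5 mg/kg i.v. bolus and as a 20 mg/kg oral dose. Arterial plasma was sampled to 24 h and analysed for parent and sulfapyridine by LC-MS/MS. Noncompartmental parameters; n = 3, mean ± S.D.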

Data set [4] is described as follows: Half life in wild-type Sprague-Dawley rat at 20 mg/kg, po by LC-MS/MS analysis. More on the design: dose 20 mg/kg, route oral. The conditions noted are these: in vivo. A digest of the protocol:
as §1

Data set [5] in a line: Tmax in MRP2 knockout Sprague-Dawley rat at 20 mg/kg, po by LC-MS/MS analysis. Further details: dose 20 mg/kg, route oral. The conditions noted are these: in vivo. The procedure, abridged: (§2)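 Male Sprague-Dawley rats (knockout or wild type, matched for age and weight) with femoral artery and vein cannulas, recovered ≥2 days. In an i.v./oral crossover with a 3-day washout, sulfasalazine was given by oral gavage at 20 mg/kg in 0.5% carboxymethyl cellulose/PBS pH 7.4. Arterial plasma was sampled 0–24 h and analysed by LC-MS/MS (1–5000 ng/ml). Noncompartmental analysis; n = 4 to 8.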

Data set [6] in a line: Half life in BCRP knockout Sprague-Dawley rat at 5 mg/kg, iv by LC-MS/MS analysis. More on the design: dose 5 mg/kg, route intravenous. The conditions noted are these: in vivo. The procedure, abridged:
as §1

Data set [7] is described as follows: Cmax in MRP2-deficient Wistar rat at 5 mg/kg, po by LC-MS/MS analysis. More on the design: dose 5 mg/kg, route oral. The conditions noted are these: in vivo.
A short description of data set [8]: Volume of distribution at steady state in MRP2-deficient Wistar rat at 5 mg/kg, iv by LC-MS/MS analysis. Further details: dose 5 mg/kg, route intravenous. The conditions noted are these: in vivo, read-out: Vdss. The procedure, abridged:
(§3)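 Male Wistar wild-type rats and Mrp2-deficient TR⁻ rats with femoral artery and vein cannulas. Sulfasalazine given as an iv bolus (5 mg/kg, water at pH 9–10) and by oral gavage, each followed by arterial plasma sampling over 24 h. Sulfasalazine and sulfapyridine measured by LC-MS/MS; noncompartmental parameters; mean ± S.D., n = 3.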

Data set [9] is described as follows: Tmax in wild-type Sprague-Dawley rat at 20 mg/kg, po by LC-MS/MS analysis. The conditions noted are these: in vivo. Further details: dose 20 mg/kg, route oral. The procedure, abridged:
as §2

Data set [10] is described as follows: Half life in wild-type Sprague-Dawley rat at 5 mg/kg, iv by LC-MS/MS analysis. Further details: dose 5 mg/kg, route intravenous. The conditions noted are these: in vivo. The procedure, abridged: as §1
Data set [11] in a line: Oral bioavailability in BCRP knockout […]. The conditions noted are these: in vivo.
A short description of data set [12]: Volume of distribution at steady state in wild-type Sprague-Dawley rat at 5 mg/kg, iv by LC-MS/MS analysis. More on the design: dose 5 mg/kg, route intravenous. The conditions noted are these: in vivo, read-out: Vdss. The procedure, abridged:
as §1

The nature of data set [13]: Half life in MDR1A knockout Sprague-Dawley rat at 20 mg/kg, po by LC-MS/MS analysis. The conditions noted are these: in vivo. Further details: dose 20 mg/kg, route oral. The procedure, abridged:
as §1

The nature of data set [14]: Volume of distribution at steady state in wild-type Wistar rat at 5 mg/kg, iv by LC-MS/MS analysis. More on the design: dose 5 mg/kg, route intravenous. The conditions noted are these: in vivo, read-out: Vdss. The procedure, abridged:
as §3

Data set [15] in a line: Oral bioavailability in wild-type Wistar rat at 5 mg/kg by LC-MS/MS analysis. The conditions noted are these: in vivo. The procedure, abridged: as §3
Data set [16] is described as follows: Clearance in MRP2 knockout Sprague-Dawley rat at 5 mg/kg, iv by LC-MS/MS analysis. Further details: dose 5 mg/kg, route intravenous. The conditions noted are these: in vivo. The procedure, abridged:
(§4)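 Male Sprague-Dawley knockout or age/weight-matched wild-type rats with femoral artery and vein cannulas. Crossover design: day 0 i.v. bolus 5 mg/kg sulfasalazine in water at pH 9–10, then day 3 gavage 20 mg/kg in 0.5% carboxymethyl cellulose/PBS pH 7.4. Arterial plasma was sampled to 24 h. Sulfasalazine and sulfapyridine were measured by LC-MS/MS (1–5000 ng/ml). Parameters are noncompartmental; n = 4–8, mean ± S.D.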

Data set [17] can be described thus: Clearance in BCRP knockout Sprague-Dawley rat at 5 mg/kg, iv by LC-MS/MS analysis. The conditions noted are these: in vivo. More on the design: dose 5 mg/kg, route intravenous. A digest of the protocol: as §4
A short description of data set [18]: AUC (infinity) in wild-type Sprague-Dawley rat at 5 mg/kg, iv by LC-MS/MS analysis. More on the design: time infinity, dose 5 mg/kg, route intravenous. The conditions noted are these: plasma. The procedure, abridged: as §4

We go through 1 compound from ChEMBL document CHEMBL3526049 (Drug Metab Dispos, 2012).

Broadly, the half-life is the time needed for the level to fall by half in the phase considered. Usually clearance stands for a measure of how efficiently the substance is removed, as volume per time. A higher clearance goes with a high capacity for elimination. In general, Tmax refers to the time at which the peak concentration occurs. The Cmax is the maximum level reached in the sampled fluid or tissue. Broadly, the bioavailability is dose-corrected exposure relative to a reference, in per cent. The low end stands for poor availability, the high end for good availability. In general, AUC(0-inf) refers to the area under the concentration-time curve extrapolated to infinity. Low readings indicate less exposure, high ones more exposure. As to `O=C(O)c1cc(/N=N/c2ccc(S(=O)(=O)Nc3ccccn3)cc2)ccc1O` [SULFASALAZINE], the Vd in data set [1] came to 0.408 L/kg; in data set [8], 0.839 L/kg; in data set [12], 0.168 L/kg; in [14], 0.244 L/kg. The half-life in data set [2] was 1.9 h; in data set [4] it was 2.6 h; in [6] it was 1.4 h; in data set [10], 1.6 h; in [13] it was 2.3 h. For the same compound, the values for the clearance in data set [3], in [16] and in data set [17] were 10.9 mL/min/kg, 22 mL/min/kg and 7.8 mL/min/kg, respectively. The Tmax in [5] and in [9] was 0.25 h each time. Besides, in data set [7], the Cmax turned out to be 144 ng/mL. Further, the bioavailability is 37% in [11] and 3.8% in [15]. Besides, the AUC(0-inf) in data set [18] was found to be 8400 ng·h/mL.
